Measurements of several laboratories.
Read-out: cell growth or viability

The IC50 of `N.N.[Cl][Pt][Cl]` is reported as 35600 nM (HCT-116; 24 h).
`CC[C@@]1(OC(=O)[C@@H](N)Cc2ccccc2)C(=O)OCc2c1cc1n(c2=O)Cc2cc3cc4c(cc3nc2-1)OCO4` gave an IC50 of 38 nM (HCT-116; MTT).
For `Cc1cccc2c(CNCC3(N4CCCC4)COC3)c[nH]c12`, the viability was 3.42% (U-87 MG; 30 µM; 48 h).
`CC[C@@]1(OC(=O)C(C)c2cccc(C(=O)c3ccccc3)c2)C(=O)OCc2c1cc1n(c2=O)Cc2cc3cc4c(cc3nc2-1)OCO4` (some centres unmarked) gave an IC50 of 302 nM (HCT-116; MTT).
`COc1cc2c(c3c1C(=O)C[C@@H](c1ccccc1)O3)[C@H]1[C@@H](O2)OC(C)(C)[C@@H]1OC(C)=O` has an IC50 of > 10000 nM (Raji; MTS; 48 h).
For `Cc1ccc2c(CNCC3(N4CCCC4)COC3)c[nH]c2c1`, the viability was 27.6% (U-87 MG; 30 µM; 48 h).
`Cc1cccc(-n2ncc(Cl)c(Cl)c2=O)c1` has an IC50 of 650 nM (PC-9; resazurin; 96 h).
The IC50 of `CC[C@@]1(OC(=O)[C@H](C)N)C(=O)OCc2c1cc1n(c2=O)Cc2cc3cc4c(cc3nc2-1)OCO4` is reported as 80 nM (HCT-116; MTT).
`O=c1c2ccccc2nc(S)n1-c1ccccc1` has a viability of 73.5% (HCT-116; LDH; 200 µg/mL; 24 h).
With `CN[C@@H]1C[C@H]2O[C@@](C)([C@@H]1OC)n1c3ccccc3c3c4c(c5c6ccccc6n2c5c31)C(=O)NC4` the IC50 was 16 nM (SHP77; MTT).
`Cc1cc(N(CCOS(C)(=O)=O)CCOS(C)(=O)=O)ccc1C=O` has an IC50 of 0.79 µg/mL (SN12K1).
`CC[C@@]1(OC(=O)[C@@H]2CCCN2)C(=O)OCc2c1cc1n(c2=O)Cc2cc3cc4c(cc3nc2-1)OCO4` has an IC50 of 125 nM (HCT-116; MTT).
`COc1c2ccoc2cc2oc(=O)ccc12` gave an IC50 of 29000 nM (HCT-116; WST-1; 48 h).
`CC1=C(O)C(=O)C=C2C1=CC=C1[C@@]2(C)CC[C@@]2(C)[C@@H]3C[C@](C)(C(=O)OCCCn4cc(C=O)c5ccccc54)CC[C@]3(C)CC[C@]12C` gave an IC50 of 320 nM (AGS; MTT; 48 h).
